From article PMC9477609 (Journal of Molecular Liquids, 2022)
Values after ≈ are worked out from the molar mass of the structure shown.

Experiments:
[1] = cited from earlier work
[2] = apparent thermodynamic analysis: dissolution Gibbs free energy; type: physicochemical
Method in brief: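 Excess solid was added to the pure solvent, vortexed and sonicated, then shaken for 24 h at 300 rpm at each temperature from 298.15 to 323.15 K. Samples were centrifuged for 20 min at 8000 rpm and 25 °C. Supernatant was diluted in MeOH/water 8:2 and read by absorbance at 330 nm against a 5–35 µg/mL calibration. Mole fraction solubility was the mean of triplicates. Dissolution thermodynamics came from Van't Hoff analysis.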

[3] = water solubility of neat and equilibrated powders; type: physicochemical; conditions: for water solubility: neat and solvent-equilibrated dry powders
snails = conditions: cited from earlier work
MDA-MB-231 = conditions: human breast cancer cell lines (MDA-MB-231) ref 5; cited from earlier work
MCF-7 = conditions: read-out: cell proliferation inhibitor IC50; MCF-7 ref 5; cited from earlier work
parasitic proliferation = conditions: cited from earlier work
hepatitis C virus = conditions: cited from earlier work
[4] = in water, PBS (pH 7.4), SGF and SIF; no reference given; cited from earlier work

SMILES: CO [methanol]
- log P [1]: −0.69

SMILES: O=C(Nc1ccc([N+](=O)[O-])cc1Cl)c1cc(Cl)ccc1O [niclosamide, N-(2′-chloro-4′-nitrophenyl)-5-chlorosalicylamide]
- ΔdisG, dissolution Gibbs free energy ([2]; 1-butanol, 298.15 K): -0.48423 kcal/mol
- ΔdisG, dissolution Gibbs free energy ([2]; 1-butanol, 303.15 K): -0.48341 kcal/mol
- ΔdisG, dissolution Gibbs free energy ([2]; 1-butanol, 308.15 K): -0.48255 kcal/mol
- ΔdisG, dissolution Gibbs free energy ([2]; 1-butanol, 313.15 K): -0.48176 kcal/mol
- ΔdisG, dissolution Gibbs free energy ([2]; 1-butanol, 318.15 K): -0.48088 kcal/mol
- ΔdisG, dissolution Gibbs free energy ([2]; 1-butanol, 323.15 K): -0.48009 kcal/mol
- ΔdisG, dissolution Gibbs free energy ([2]; 2-propanol, 298.15 K): -0.09434 kcal/mol
- ΔdisG, dissolution Gibbs free energy ([2]; 2-propanol, 303.15 K): -0.09015 kcal/mol
- ΔdisG, dissolution Gibbs free energy ([2]; 2-propanol, 308.15 K): -0.08597 kcal/mol
- ΔdisG, dissolution Gibbs free energy ([2]; 2-propanol, 313.15 K): -0.08179 kcal/mol
- ΔdisG, dissolution Gibbs free energy ([2]; 2-propanol, 318.15 K): -0.07763 kcal/mol
- ΔdisG, dissolution Gibbs free energy ([2]; 2-propanol, 323.15 K): -0.07345 kcal/mol
- ΔdisG, dissolution Gibbs free energy ([2]; DMSO, 298.15 K): 0.1837 kcal/mol
- ΔdisG, dissolution Gibbs free energy ([2]; DMSO, 303.15 K): 0.1905 kcal/mol
- ΔdisG, dissolution Gibbs free energy ([2]; DMSO, 308.15 K): 0.1973 kcal/mol
- ΔdisG, dissolution Gibbs free energy ([2]; DMSO, 313.15 K): 0.2041 kcal/mol
- ΔdisG, dissolution Gibbs free energy ([2]; DMSO, 318.15 K): 0.2109 kcal/mol
- ΔdisG, dissolution Gibbs free energy ([2]; DMSO, 323.15 K): 0.2177 kcal/mol
- ΔdisG, dissolution Gibbs free energy ([2]; Ethanol, 298.15 K): 0.3086 kcal/mol
- ΔdisG, dissolution Gibbs free energy ([2]; Ethanol, 303.15 K): 0.31637 kcal/mol
- ΔdisG, dissolution Gibbs free energy ([2]; Ethanol, 308.15 K): 0.32414 kcal/mol
- ΔdisG, dissolution Gibbs free energy ([2]; Ethanol, 313.15 K): 0.33191 kcal/mol
- ΔdisG, dissolution Gibbs free energy ([2]; Ethanol, 318.15 K): 0.33967 kcal/mol
- ΔdisG, dissolution Gibbs free energy ([2]; Ethanol, 323.15 K): 0.34744 kcal/mol
- ΔdisG, dissolution Gibbs free energy ([2]; Methanol, 298.15 K): 1.3769 kcal/mol
- ΔdisG, dissolution Gibbs free energy ([2]; Methanol, 303.15 K): 1.3941 kcal/mol
- ΔdisG, dissolution Gibbs free energy ([2]; Methanol, 308.15 K): 1.4113 kcal/mol
- ΔdisG, dissolution Gibbs free energy ([2]; Methanol, 313.15 K): 1.4285 kcal/mol
- ΔdisG, dissolution Gibbs free energy ([2]; Methanol, 318.15 K): 1.4457 kcal/mol
- ΔdisG, dissolution Gibbs free energy ([2]; Methanol, 323.15 K): 1.463 kcal/mol
- ΔdisG, dissolution Gibbs free energy ([2]; PEG-200, 298.15 K): -0.1837 kcal/mol
- ΔdisG, dissolution Gibbs free energy ([2]; PEG-200, 303.15 K): -0.1807 kcal/mol
- ΔdisG, dissolution Gibbs free energy ([2]; PEG-200, 308.15 K): -0.1777 kcal/mol
- ΔdisG, dissolution Gibbs free energy ([2]; PEG-200, 313.15 K): -0.1747 kcal/mol
- ΔdisG, dissolution Gibbs free energy ([2]; PEG-200, 318.15 K): -0.1717 kcal/mol
- ΔdisG, dissolution Gibbs free energy ([2]; PEG-200, 323.15 K): -0.1687 kcal/mol
- ΔdisG, dissolution Gibbs free energy ([2]; PEG-400, 298.15 K): -0.50012 kcal/mol
- ΔdisG, dissolution Gibbs free energy ([2]; PEG-400, 303.15 K): -0.50024 kcal/mol
- ΔdisG, dissolution Gibbs free energy ([2]; PEG-400, 308.15 K): -0.50038 kcal/mol
- ΔdisG, dissolution Gibbs free energy ([2]; PEG-400, 313.15 K): -0.50048 kcal/mol
- ΔdisG, dissolution Gibbs free energy ([2]; PEG-400, 318.15 K): -0.50067 kcal/mol
- ΔdisG, dissolution Gibbs free energy ([2]; PEG-400, 323.15 K): -0.50079 kcal/mol
- ΔdisG, dissolution Gibbs free energy ([2]; Water, 298.15 K): 0.1407 kcal/mol
- ΔdisG, dissolution Gibbs free energy ([2]; Water, 303.15 K): 0.1507 kcal/mol
- ΔdisG, dissolution Gibbs free energy ([2]; Water, 308.15 K): 0.1608 kcal/mol
- ΔdisG, dissolution Gibbs free energy ([2]; Water, 313.15 K): 0.1709 kcal/mol
- ΔdisG, dissolution Gibbs free energy ([2]; Water, 318.15 K): 0.181 kcal/mol
- ΔdisG, dissolution Gibbs free energy ([2]; Water, 323.15 K): 0.1911 kcal/mol
- solubility ([3]; water): 20.76 ± 0.099 µg/mL (≈ 63.5 µM)
- lethal concentration in snails (snails): 0.3 mg/L
- apoptosis inducer, concentration (MDA-MB-231): 1–10 µM/L
- IC50 (MCF-7): 1060 nM
- parasitic proliferation inhibitor MIC50 (parasitic proliferation): 200–250 nM/L
- hepatitis C virus replication inhibitor (hepatitis C virus): 0.16 µM/L
- aqueous solubility [4]: 6 to 20 µg/mL

SMILES: C[S+](C)[O-] [dimethyl sulfoxide]
- log P [1]: −1.35

SMILES: O=C(Nc1ccc([N+](=O)[O-])cc1Cl)c1cc(Cl)ccc1O [NCL-DMSO]
- water solubility [3]: 18.082 ± 0.045 µg/mL (≈ 55.3 µM)

SMILES: O=C(Nc1ccc([N+](=O)[O-])cc1Cl)c1cc(Cl)ccc1O [NCL-MeOH]
- water solubility [3]: 16.261 ± 0.082 µg/mL (≈ 49.7 µM)
